We go through 4 compounds from ChEMBL document CHEMBL4765238, “Structure-Based Discovery and Optimization of Benzo[ d]isoxazole Derivatives as Potent and Selective BET Inhibitors for Potential Treatment of Castration-Resistant Prostate Cancer (CRPC)” (J Med Chem, 2018).

Active and inactive are the calls of the source. The calls are words filed in the database; no cut-off is given here.

Series [1] has as its target Transcription initiation factor TFIID subunit 1 (Homo sapiens) (UniProt P21675). The experiment in a line: Binding affinity to human recombinant His6-tagged TAF1 bromodomain 1 (R1377 to D1503 residues) expressed in Escherichia coli BL21 (DE3) cells assessed as change in melting temperature at 200 uM incubated for 30 mins by SYPRO orange dye based thermal shift assay. The essentials: (§1)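 Thermal shift assay measuring change in melting temperature of each isolated bromodomain module in the presence of compound versus without.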

For a further series, the system named is HFL1. The experiment in a line: Cytotoxicity against human HFL1 cells assessed as reduction in cell viability incubated for 72 hrs by cell-titer glo assay. Type of series: cell-based. The following applies: HFL1, 72 h.
For series [2], the target named is T1, Bromodomain-containing protein 4 (Homo sapiens, UniProt O60885). Nature of the series: Binding affinity to human recombinant His6-tagged BRD4 bromodomain 1 (N44 to E168 residues) expressed in Escherichia coli BL21 (DE3) cells assessed as gibbs free energy change incubated for 1 hr by isothermal titration calorimetry.
The subject of series [3] is CWR22R. The experiment in a line: Inhibition of colony formation in human 22Rv1 cells incubated for 14 days by crystal violet staining based assay. The format is functional, cell-based. The following applies: dose 0.5-2 µM, time 14.0 day. The essentials:
(§2)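 22Rv1 cells cultured with vehicle (DMSO) or compound at 0.5, 1.0 or 2.0 µM for 14 days, then stained and colonies assessed.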

The subject of a further series is A549. The experiment in a line: Antiproliferative activity against human A549 cells assessed as reduction in cell viability incubated for 72 hrs by cell-titer glo assay. Type of series: functional, cell-based. To be noted: A549, 72 h.
In another series the test system is HT-29. Nature of the series: Antiproliferative activity against human HT-29 cells assessed as reduction in cell viability incubated for 120 hrs by cell-titer glo assay. Type of series: functional, cell-based. The following applies: HT-29, 120 h.
The target in series [4] is T1, Bromodomain-containing protein 4. Nature of the series: Inhibition of HYSGRGK(Ac)GGK(Ac)GLGK(Ac)GGAK(Ac)RHRK(Biotin)-OH binding to recombinant human His6-tagged BRD4 bromodomain 1 (N44 to E168 residues) expressed in Escherichia coli BL21 (DE3) cells measured after 2 hrs by Alphascreen assay. Background: Bead proximity is the source of the signal in Alpha formats.
Series [5] addresses Bromodomain adjacent to zinc finger domain protein 2B (Homo sapiens) (UniProt Q9UIF8). Nature of the series: Binding affinity to human recombinant His6-tagged BAZ2B (S1858 to S1972 residues) expressed in Escherichia coli BL21 (DE3) cells assessed as change in melting temperature at 200 uM incubated for 30 mins by SYPRO orange dye based thermal shift assay. The procedure, abridged: as §1

For series [6], the system named is LNCaP C4-2B. Nature of the series: Inhibition of colony formation in human LNCaP C4-2B cells incubated for 14 days by crystal violet staining based assay. The following applies: dose 0.5-2 µM, time 14.0 day. The format is functional, cell-based. The procedure, abridged: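 C4-2B cells cultured with vehicle (DMSO) or compound at 0.5, 1.0 or 2.0 μM for 14 days, then colonies stained and counted against vehicle.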

The test system of series [7] is LNCaP C4-2B. The experiment in a line: Antitumor activity against human LNCaP C4-2B cells xenografted in CB17/IcrHSD-Prkdc-SCID mouse assessed as tumor growth inhibition at 50 mg/kg, ip administered 5 times per week for 25 days by caliper analysis. The format is functional. The following applies: 600 h, time 25 day, read-out: TGI. The essentials:
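C4-2B cells xenografted in mice; once tumours reached about 100 mm3, mice were randomized and given vehicle or compound at 50 mg/kg i.p. five times per week for 25 days; tumour volume (mean ± s.e.m.) and body weight tracked.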

A further series relates to U2OS. Nature of the series: Antiproliferative activity against human U2OS cells assessed as reduction in cell viability incubated for 72 hrs by cell-titer glo assay. The format is functional, cell-based.
Series [8] concerns CWR22R. Nature of the series: Inhibition of colony formation in human 22Rv1 cells at 0.5 uM incubated for 14 days by crystal violet staining based assay. The format is functional, cell-based. To be noted: time 14.0 day. The procedure, abridged: as §2
Series [9] has as its target T2, Bromodomain-containing protein 9 (Homo sapiens) (UniProt Q9H8M2).
T2 sequence (whole entry): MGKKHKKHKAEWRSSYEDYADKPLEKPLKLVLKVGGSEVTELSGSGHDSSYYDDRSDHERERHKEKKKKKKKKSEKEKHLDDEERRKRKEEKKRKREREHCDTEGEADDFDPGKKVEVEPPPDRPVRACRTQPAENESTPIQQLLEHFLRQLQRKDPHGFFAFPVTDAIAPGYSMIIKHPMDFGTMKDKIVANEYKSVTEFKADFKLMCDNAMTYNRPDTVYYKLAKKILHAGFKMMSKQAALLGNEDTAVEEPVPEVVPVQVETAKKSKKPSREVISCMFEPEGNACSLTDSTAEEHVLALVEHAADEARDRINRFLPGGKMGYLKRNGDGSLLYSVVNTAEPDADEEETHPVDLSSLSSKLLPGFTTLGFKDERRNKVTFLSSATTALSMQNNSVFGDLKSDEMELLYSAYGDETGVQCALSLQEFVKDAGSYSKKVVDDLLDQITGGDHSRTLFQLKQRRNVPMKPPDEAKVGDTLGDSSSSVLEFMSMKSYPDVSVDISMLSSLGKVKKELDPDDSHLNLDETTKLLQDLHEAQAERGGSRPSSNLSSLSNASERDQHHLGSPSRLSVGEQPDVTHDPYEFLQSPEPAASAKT
The experiment in a line: Binding affinity to human recombinant His6-tagged BRD9 (L14 to Q134 residues) expressed in Escherichia coli BL21 (DE3) cells assessed as change in melting temperature at 200 uM incubated for 30 mins by SYPRO orange dye based thermal shift assay. The essentials:
as §1

In the next series the test system is HeLa. Nature of the series: Antiproliferative activity against human HeLa cells assessed as reduction in cell viability incubated for 72 hrs by cell-titer glo assay. Type of series: functional, cell-based.
Series [10] relates to VCaP. The experiment in a line: Inhibition of BET bromodomain in human VCaP cells assessed as suppression of Myc mRNA expression at 5 uM incubated for 48 hrs by SYBR green dye based qRT-PCR analysis. Type of series: cell-based. The essentials:
(§3)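 LNCaP or VCaP cells exposed to vehicle (DMSO) or compound at 5 µM for 48 h; mRNA levels measured by qRT-PCR; mean ± s.e.m., n = 3; two-tailed Student's t-test.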
For orientation: Real-time PCR tracks product formation cycle by cycle.

A further series deals with 22Rv1. Nature of the series: Inhibition of BET bromodomain in human 22Rv1 cells assessed as suppression of AR-V7 protein expression at 1 to 16 uM incubated for 48 hrs by western blot analysis. Type of series: cell-based. The following applies: dose 1-16 µM. (In general: Immunoblotting shows a protein as a band on a membrane.)
A short description of series [11]: Toxicity in CB17/IcrHSD-Prkdc-SCID mouse xenografted with human LNCaP C4-2B cells assessed as effect on animal behaviour at 50 mg/kg, ip administered 5 times per week for 25 days. Type of series: organism-based. The following applies: in vivo, 600 h, time 25 day. The procedure, abridged: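 C4-2B xenograft mice randomized once tumors reached about 100 mm3. Vehicle or compound given i.p. at 50 mg/kg, five times per week, over a 25-day treatment period. Tolerability judged from body weight, tracked across treatment days, and from general behaviour.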

The test system of another series is LNCaP. Nature of the series: Inhibition of BET bromodomain in human LNCaP cells assessed as suppression of PSA mRNA expression at 5 uM incubated for 48 hrs by SYBR green dye based qRT-PCR analysis. Type of series: cell-based. The essentials: as §3
Series [12] has as its target Histone-lysine N-methyltransferase ASH1L (Homo sapiens) (UniProt Q9NR48). Nature of the series: Binding affinity to human recombinant His6-tagged ASH1L (E2433 to E2564 residues) expressed in Escherichia coli BL21 (DE3) cells assessed as change in melting temperature at 200 uM incubated for 30 mins by SYPRO orange dye based thermal shift assay. The essentials: as §1

Series [13] relates to VCaP. Nature of the series: Inhibition of BET bromodomain in human VCaP cells assessed as suppression of TMPRSS2 mRNA expression at 5 uM incubated for 48 hrs by SYBR green dye based qRT-PCR analysis. Type of series: cell-based. The procedure, abridged: as §3

Chain of Transcription initiation factor TFIID subunit 1 (Homo sapiens) (P21675 whole entry, the tested form may be a part): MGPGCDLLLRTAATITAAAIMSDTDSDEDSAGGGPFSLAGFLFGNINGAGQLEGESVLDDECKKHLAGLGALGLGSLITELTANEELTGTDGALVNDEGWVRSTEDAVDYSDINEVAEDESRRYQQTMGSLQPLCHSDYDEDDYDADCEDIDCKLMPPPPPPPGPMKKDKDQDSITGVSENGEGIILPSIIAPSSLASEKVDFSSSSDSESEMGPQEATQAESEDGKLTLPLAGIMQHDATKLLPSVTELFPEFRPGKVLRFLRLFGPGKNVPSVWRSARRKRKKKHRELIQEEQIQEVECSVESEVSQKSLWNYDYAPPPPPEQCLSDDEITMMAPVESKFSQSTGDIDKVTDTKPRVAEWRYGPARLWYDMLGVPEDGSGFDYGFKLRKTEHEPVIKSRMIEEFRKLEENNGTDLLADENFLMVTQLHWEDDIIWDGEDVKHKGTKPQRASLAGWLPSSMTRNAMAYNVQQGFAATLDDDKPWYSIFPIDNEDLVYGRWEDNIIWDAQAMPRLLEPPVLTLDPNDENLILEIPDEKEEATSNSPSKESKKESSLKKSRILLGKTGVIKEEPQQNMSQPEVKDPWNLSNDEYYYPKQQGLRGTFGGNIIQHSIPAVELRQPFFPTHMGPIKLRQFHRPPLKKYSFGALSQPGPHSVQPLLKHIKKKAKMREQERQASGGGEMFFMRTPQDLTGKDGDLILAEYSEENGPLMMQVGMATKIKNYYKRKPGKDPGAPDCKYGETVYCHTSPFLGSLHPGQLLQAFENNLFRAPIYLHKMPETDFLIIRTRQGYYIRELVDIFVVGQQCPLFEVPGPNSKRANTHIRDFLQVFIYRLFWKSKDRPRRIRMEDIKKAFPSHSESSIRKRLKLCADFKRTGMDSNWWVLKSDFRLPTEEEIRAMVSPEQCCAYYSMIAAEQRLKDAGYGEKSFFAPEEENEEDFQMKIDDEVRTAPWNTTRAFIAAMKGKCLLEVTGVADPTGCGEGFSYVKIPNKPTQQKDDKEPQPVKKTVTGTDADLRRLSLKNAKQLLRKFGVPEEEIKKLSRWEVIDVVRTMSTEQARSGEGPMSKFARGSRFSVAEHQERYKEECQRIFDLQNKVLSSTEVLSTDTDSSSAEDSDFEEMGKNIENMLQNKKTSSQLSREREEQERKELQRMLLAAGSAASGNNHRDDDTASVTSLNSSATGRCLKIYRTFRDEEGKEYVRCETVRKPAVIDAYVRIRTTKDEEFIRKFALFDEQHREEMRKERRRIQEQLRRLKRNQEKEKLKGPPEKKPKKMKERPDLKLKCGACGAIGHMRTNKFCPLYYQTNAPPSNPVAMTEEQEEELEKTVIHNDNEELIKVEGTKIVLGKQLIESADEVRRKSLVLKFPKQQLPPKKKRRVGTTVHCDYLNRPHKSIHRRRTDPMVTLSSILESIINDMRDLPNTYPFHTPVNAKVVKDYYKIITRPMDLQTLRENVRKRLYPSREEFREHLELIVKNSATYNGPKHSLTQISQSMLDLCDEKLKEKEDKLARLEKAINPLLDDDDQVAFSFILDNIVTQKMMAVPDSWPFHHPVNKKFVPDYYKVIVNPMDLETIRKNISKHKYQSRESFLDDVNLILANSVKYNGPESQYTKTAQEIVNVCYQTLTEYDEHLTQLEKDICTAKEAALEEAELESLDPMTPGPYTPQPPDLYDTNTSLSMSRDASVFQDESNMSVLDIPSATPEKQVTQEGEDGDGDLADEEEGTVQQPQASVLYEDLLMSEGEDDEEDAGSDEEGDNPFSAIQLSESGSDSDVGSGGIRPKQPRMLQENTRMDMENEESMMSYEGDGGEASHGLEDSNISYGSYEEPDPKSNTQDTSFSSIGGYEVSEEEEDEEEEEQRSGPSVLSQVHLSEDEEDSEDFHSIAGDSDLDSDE
Chain of Bromodomain adjacent to zinc finger domain protein 2B (Homo sapiens) (Q9UIF8 whole entry, the tested form may be a part): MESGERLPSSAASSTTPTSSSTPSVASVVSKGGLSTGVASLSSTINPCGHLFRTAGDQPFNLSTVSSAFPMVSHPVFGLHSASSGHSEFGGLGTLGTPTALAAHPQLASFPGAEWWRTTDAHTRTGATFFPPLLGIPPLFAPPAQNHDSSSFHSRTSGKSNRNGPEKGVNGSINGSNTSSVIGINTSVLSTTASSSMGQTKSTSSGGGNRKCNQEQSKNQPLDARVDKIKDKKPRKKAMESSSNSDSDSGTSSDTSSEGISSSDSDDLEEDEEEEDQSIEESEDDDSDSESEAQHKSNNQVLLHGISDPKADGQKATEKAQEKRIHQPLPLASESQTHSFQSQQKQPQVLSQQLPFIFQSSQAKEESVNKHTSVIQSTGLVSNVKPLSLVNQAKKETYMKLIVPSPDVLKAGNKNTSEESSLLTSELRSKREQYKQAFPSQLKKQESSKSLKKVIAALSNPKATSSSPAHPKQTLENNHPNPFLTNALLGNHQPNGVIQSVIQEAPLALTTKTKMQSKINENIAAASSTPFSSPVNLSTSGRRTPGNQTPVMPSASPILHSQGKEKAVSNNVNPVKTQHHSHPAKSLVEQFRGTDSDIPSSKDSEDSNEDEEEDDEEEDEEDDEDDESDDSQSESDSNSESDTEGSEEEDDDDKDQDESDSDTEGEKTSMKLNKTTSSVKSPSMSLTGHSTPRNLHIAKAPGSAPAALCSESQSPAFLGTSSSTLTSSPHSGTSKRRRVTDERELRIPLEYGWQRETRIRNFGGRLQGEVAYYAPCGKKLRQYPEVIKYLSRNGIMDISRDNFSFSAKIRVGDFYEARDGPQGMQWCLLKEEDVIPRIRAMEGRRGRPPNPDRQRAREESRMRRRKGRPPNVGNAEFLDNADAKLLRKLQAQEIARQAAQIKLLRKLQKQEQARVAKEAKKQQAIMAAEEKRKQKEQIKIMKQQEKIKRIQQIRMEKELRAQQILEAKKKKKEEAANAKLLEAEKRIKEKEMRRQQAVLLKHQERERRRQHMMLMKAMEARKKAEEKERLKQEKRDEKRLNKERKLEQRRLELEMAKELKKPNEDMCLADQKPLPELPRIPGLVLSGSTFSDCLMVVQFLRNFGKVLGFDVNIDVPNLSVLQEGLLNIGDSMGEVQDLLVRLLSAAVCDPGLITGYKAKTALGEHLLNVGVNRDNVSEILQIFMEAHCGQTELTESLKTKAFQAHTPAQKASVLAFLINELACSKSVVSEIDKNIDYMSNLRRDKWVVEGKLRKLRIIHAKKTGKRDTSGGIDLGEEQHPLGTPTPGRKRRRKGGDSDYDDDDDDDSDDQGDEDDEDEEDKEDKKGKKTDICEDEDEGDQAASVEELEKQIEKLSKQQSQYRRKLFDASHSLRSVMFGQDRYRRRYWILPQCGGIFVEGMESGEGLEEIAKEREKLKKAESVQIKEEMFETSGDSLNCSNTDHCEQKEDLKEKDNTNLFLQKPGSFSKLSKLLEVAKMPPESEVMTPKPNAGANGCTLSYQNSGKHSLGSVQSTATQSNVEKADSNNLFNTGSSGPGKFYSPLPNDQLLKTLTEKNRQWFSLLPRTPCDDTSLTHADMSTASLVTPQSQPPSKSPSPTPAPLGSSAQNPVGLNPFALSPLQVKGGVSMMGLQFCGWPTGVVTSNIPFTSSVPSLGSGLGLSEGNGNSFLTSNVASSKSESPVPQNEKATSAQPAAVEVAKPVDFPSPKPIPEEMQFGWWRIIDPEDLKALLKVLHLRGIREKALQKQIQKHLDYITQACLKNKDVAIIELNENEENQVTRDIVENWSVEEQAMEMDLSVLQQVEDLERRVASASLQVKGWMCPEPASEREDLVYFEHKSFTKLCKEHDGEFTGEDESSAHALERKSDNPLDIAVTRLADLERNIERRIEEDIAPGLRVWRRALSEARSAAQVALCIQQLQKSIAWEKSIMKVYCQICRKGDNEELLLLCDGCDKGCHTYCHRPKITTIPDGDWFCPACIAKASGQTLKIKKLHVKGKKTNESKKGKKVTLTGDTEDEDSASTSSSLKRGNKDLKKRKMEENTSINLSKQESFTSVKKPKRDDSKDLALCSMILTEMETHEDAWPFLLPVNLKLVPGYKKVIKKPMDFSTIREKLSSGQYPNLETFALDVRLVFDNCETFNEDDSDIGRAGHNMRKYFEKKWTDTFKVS

A word on the ΔTm: it is the shift of the melting midpoint relative to a reference. As a reminder, the IC50 is the concentration at which inhibition is half-maximal. Take `COc1cc2onc(C)c2cc1NS(=O)(=O)c1cc(Br)ccc1OC`: the ΔTm in series [1] is 0.1 °C; in series [5], 0 °C; in series [9], -0.9 °C; in series [12], 0.3 °C. In addition, the IC50 is 18.2 µM in the series with HFL1; more than 5 µM in the series on A549; 0.4 µM in the series with HT-29; 0.13 µM in [4]; more than 5 µM with U2OS; more than 5 µM with HeLa. The deltaG in [2] is -40.6 kJ/mol. The inhibition result in the series on CWR22R [3] and with LNCaP C4-2B [6] was “Dose-dependent effect” throughout. Besides, in the series on LNCaP C4-2B [7], the inhibition in vivo at 50 mg/kg was found to be 70%. The inhibition entry in the series on CWR22R [8], in the series with VCaP [10], in the series on 22Rv1, in the series on LNCaP and in the series with VCaP [13] was “Active” throughout. Besides, in [11], the Activity result was “Non-Toxic”.
Take `Cc1noc2c(Br)cc(-c3nc4ccc(N5CCOCC5)cc4n3CC3CCCCC3)cc12`: the ΔTm was -0.6 °C in series [1], -0.6 °C in [5], -0.9 °C in series [9] and -0.9 °C in series [12]. Further, in [2], the deltaG was -38.9 kJ/mol. Besides, the IC50 in series [4] stood at 0.3 µM.
With `Cc1noc2ccc(-c3nc4ccc(N5CCOC[C@@H]5C)cc4n3CC3CCCCC3)cc12`, the ΔTm in series [1] is -0.9 °C; in series [5] it was -0.6 °C; in series [9], -0.8 °C; in series [12] it was -0.5 °C. The IC50 was 15.9 µM in the series on HFL1; 2.5 µM in the series on A549; 0.4 µM in the series on HT-29; 0.18 µM in series [4]; more than 5 µM with U2OS; more than 5 µM in the series with HeLa. The deltaG in [2] is -40.6 kJ/mol. In addition, the inhibition result in the series with CWR22R [3] and in the series with LNCaP C4-2B [6] was “Dose-dependent effect” in each case. In addition, the inhibition in vivo at 50 mg/kg in the series on LNCaP C4-2B [7] amounted to 51%. Further, the inhibition result with CWR22R [8], in the series on VCaP [10], with 22Rv1, in the series with LNCaP and in the series with VCaP [13] was “Active” each time. Moreover, the Activity entry in [11] is listed as “Non-Toxic”.
As to `CNc1cc2onc(C)c2cc1NS(=O)(=O)c1cc(Br)ccc1OC`, the ΔTm in series [1] is -0.1 °C; in [5] it was 0.3 °C; in [9], -0.8 °C; in series [12] it was -0.1 °C. Besides, the deltaG in series [2] was -38.9 kJ/mol. Further, the IC50 in [4] stood at 0.15 µM.
